Source: PubChem (Johns Hopkins Ion Channel Center)
This is a sample that favours compounds with a hit; in the whole collection about 3.1% have one here.
KCNQ1 pot – potentiators or activators of KCNQ1 channel, primary screen, cell-based, thallium flux, high-throughput; Potassium voltage-gated channel subfamily KQT member 1 (Homo sapiens), P51787; B-score at 10 µM; actives 0.35% (n = 310,000); CHO-K1 KCNQ1, thallium flux FluxOR fluorescence; active compounds read high;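 active = fluorescence ratio B-score, a plate-corrected score, at least three library SD, with initial intensity B-score within 5 SD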
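Assay system: CHO-K1 cells stably expressing KCNQ1; Medium: assay buffer with matched DMSO; Also added: K+/Tl+ depolarizing stimulus; Dosing: single dose; Timing: dye 90 min, compound 20 min, room temperature; Measured by: kinetic FluxOR thallium fluorescence, 10-s 1-Hz baseline, 110-s post-stimulus read; Read-out: peak-minus-minimum fluorescence over initial fluorescence, negative-control normalized, B-scored.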
KCNQ1 inh – inhibitors of human KCNQ1 channel, primary screen, cell-based, thallium flux, high-throughput | Potassium voltage-gated channel subfamily KQT member 1 (Homo sapiens), P51787 | CHO-K1 KCNQ1, FluxOR thallium flux fluorescence; active compounds read high | B-score at 10 µM | AID 2642, 2010 | actives 1.3% (n = 310,000);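 active = compounds whose thallium flux B-score, printed positive for inhibition, exceeds three library SD while starting fluorescence stays within three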;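 note: channel opened by potassium depolarization with thallium stimulus after 20 min compound exposure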
hERG rescue – hERG rescue from dofetilide block, primary screen, cell-based, CHO-hERG, FluxOR thallium flux, dofetilide IC70 | actives 0.51% (n = 310,000) | AID 1511, 2009 | Voltage-gated inwardly rectifying potassium channel KCNH2 (Homo sapiens), Q12809 | dofetilide IC70 present | activation (rescue from dofetilide block), less the hit threshold, % at 10 µM;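 active = activation above the mean of controls blocked by dofetilide plus 5 SD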;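 note: thallium influx through hERG after potassium depolarization seen as dye fluorescence rise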
KCNK3 block – human KCNK3 channel inhibitors, primary screen, CHO cells, FluxOR thallium flux, B-score; Potassium channel subfamily K member 3 (Homo sapiens), O14649; FluxOR fluorescence; active compounds read low; B-score at 10 µM; actives 0.84% (n = 340,000);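 active = B-score under library mean minus 4 SD, starting fluorescence ratio at most library mean plus 5 SD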;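 note: more negative B-score means stronger inhibition of thallium flux through KCNK3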
KCNK9 inh – KCNK9 potassium channel inhibitors, primary screen, HEK293 cells, thallium flux. Potassium channel subfamily K member 9 (Homo sapiens), Q9NPC2. FluxOR thallium flux fluorescence; active compounds read low. B-score at 10 µM. actives 1.2% (n = 310,000). AID 488922, 2010;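 active = ratio B-score over 3 SD below the library mean, with starting fluorescence within 5 SD of its mean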;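 note: negative B-score means less thallium flux so channel inhibition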
KCNQ1 block val – KCNQ1 potassium channel inhibitors, confirmation, cell-based, Tl flux, duplicate; inhibition, % at 10 µM; actives 93% (n = 1,600); shares compounds with KCNQ1 inh; KCNQ1 cell line, FluxOR thallium flux fluorescence;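 active = primary screen active, with duplicate mean exceeding buffer control mean plus 3 SD of buffer wells, cut at about 28% in these data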
CHO Tl flux – thallium flux effects in parental CHO cells, counter-screen for KCNQ1 inhibitor project, cell-based, Tl flux. AID 588366, 2011. actives 21% (n = 1,600). parental CHO-K1, FluxOR thallium flux fluorescence ratio; active compounds read low; zero means no signal rise above baseline. shares compounds with KCNQ1 inh. fluorescence ratio (Tl flux) at 10 µM;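 active = mean of duplicate thallium-flux fluorescence ratios in parental host cells more than 5 SD below the buffer control mean, cut at about 0.38 in these data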;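 note: ratio is peak minus minimum fluorescence divided by baseline fluorescence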
KCNQ1 ephys val – KCNQ1 channel inhibitors, confirmation, orthogonal assay, cell-based, automated electrophysiology; shares compounds with KCNQ1 inh; KCNQ1-CHO cells, automated patch clamp current; calls only at 10 µM; actives 20% (n = 490);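 active = KCNQ1 current drop exceeding 3 SD of negative control wells, seen in both duplicate runs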;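 note: steady state current during a 2 s step from -80 to +40 mV; negative values mean current inhibition and positive values mean potentiation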
KCNQ2 inh – KCNQ2 channel inhibition, selectivity assay for KCNQ1 inhibitor project, cell-based | shares compounds with KCNQ1 inh | KCNQ2 cells, FluxOR thallium flux fluorescence | inhibition, % at 10 µM | actives 71% (n = 1,600) | AID 651746, 2012;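 active = mean percent inhibition of the KCNQ2 thallium signal more than 5 SD above the buffer-only control wells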;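 note: KCNQ2 expressed in CHO cells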
Target sequence (O88943 whole entry, looked up): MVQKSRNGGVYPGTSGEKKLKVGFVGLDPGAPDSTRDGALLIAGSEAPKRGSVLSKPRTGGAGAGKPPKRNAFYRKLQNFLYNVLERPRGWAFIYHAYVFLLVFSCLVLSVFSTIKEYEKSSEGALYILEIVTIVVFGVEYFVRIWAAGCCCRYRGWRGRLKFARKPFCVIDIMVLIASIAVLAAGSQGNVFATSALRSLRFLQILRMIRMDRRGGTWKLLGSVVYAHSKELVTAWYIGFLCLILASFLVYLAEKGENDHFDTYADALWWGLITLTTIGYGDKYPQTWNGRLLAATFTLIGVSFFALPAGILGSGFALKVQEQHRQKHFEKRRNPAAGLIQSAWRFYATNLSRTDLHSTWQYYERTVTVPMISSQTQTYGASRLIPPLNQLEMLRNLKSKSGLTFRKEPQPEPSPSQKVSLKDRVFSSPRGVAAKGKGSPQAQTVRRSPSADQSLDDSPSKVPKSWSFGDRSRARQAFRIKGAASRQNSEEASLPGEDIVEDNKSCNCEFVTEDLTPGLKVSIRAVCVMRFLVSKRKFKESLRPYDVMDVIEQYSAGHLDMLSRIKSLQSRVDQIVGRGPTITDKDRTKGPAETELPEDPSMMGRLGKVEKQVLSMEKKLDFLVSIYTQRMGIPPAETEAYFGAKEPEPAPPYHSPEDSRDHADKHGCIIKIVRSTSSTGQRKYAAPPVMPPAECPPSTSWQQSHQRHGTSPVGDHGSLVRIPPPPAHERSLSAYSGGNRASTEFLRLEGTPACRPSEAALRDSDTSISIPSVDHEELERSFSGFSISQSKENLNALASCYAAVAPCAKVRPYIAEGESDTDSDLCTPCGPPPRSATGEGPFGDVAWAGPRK
KCNQ1 KCNE1 spec – KCNQ1/KCNE1 channel inhibition, selectivity assay for KCNQ1 inhibitor project, CHO-K1 cells, thallium flux, FluxOR; shares compounds with KCNQ1 inh; inhibition, % at 10 µM; actives 77% (n = 1,600); FluxOR thallium flux fluorescence;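 active = mean percent inhibition of duplicate wells above the buffer-only control mean plus 3 SD of those controls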
Of the large screens only hits and unclear results are named; the others gave an inactive call (follow-up assays come after a bar, where shown).

Cc1ccc(SCc2nn(C)c(Cl)c2C=O)cc1	none
Clc1ccc2[nH]c(-c3ccccc3)cc2c1	KCNQ1 inh 9 | KCNQ1 block val 131.0 | CHO Tl flux inactive | KCNQ1 ephys val inactive | KCNQ2 inh 92.0% | KCNQ1 KCNE1 spec 132.0%
CCOC(=O)Cc1csc(NC(=O)c2c(O)c3c(n(CC(C)C)c2=O)CCCC3)n1	KCNQ1 inh 7 | KCNQ1 block val 79.0 | CHO Tl flux inactive | KCNQ2 inh 72.3% | KCNQ1 KCNE1 spec 107.0%
O=C(COC(=O)c1ccccc1NCCO)Nc1cc(C(F)(F)F)ccc1N1CCOCC1	none
Oc1[nH]c2ccccc2c1N=NC(=S)NCC1CCCO1 (centres undefined)	none
Cc1ccccc1N1CCN(S(=O)(=O)c2ccccc2)CC1	none
COc1ccc(C(C)NC(=O)Cc2cccs2)cc1OC (centres undefined)	none
CCC(C(=O)NCCCc1ccccc1)c1ccccc1 (centres undefined)	none
CC(C)c1noc2ncc(C(=O)c3cc(Cl)cc(Cl)c3O)cc12	KCNQ1 inh 6 | KCNQ1 block val 52.0 | CHO Tl flux inactive | KCNQ2 inh inactive | KCNQ1 KCNE1 spec inactive
O=C(NCC1(c2ccccc2)CCCC1)C1(c2ccccc2)CCCC1	KCNQ1 inh 6 | KCNQ1 block val 112.5 | CHO Tl flux inactive | KCNQ1 ephys val inactive | KCNQ2 inh 107.7% | KCNQ1 KCNE1 spec 151.5%
CCOC(=O)C1=C(C)N=C2SCCC(=O)N2[C@@H]1/C=C/c1ccccc1	none
Clc1ccc(-c2cc3ccccc3[nH]2)cc1	KCNQ1 inh 6 | KCNQ1 block val 124.0 | CHO Tl flux inactive | KCNQ2 inh inactive | KCNQ1 KCNE1 spec 97.5%
CC(C)C(NC(=O)c1ccccc1)C(=O)N1CCCCCC1 (centres undefined)	none
CC/C(=N\NC(=O)c1nnn(-c2nonc2N)c1-c1cccs1)c1ccccc1	none
O=C(Cn1cnc2c(OCc3ccccc3)ncnc21)NCC1CCCO1 (centres undefined)	none (no result: KCNQ1 pot, KCNQ1 inh, hERG rescue, KCNK9 inh)
CC1CN(C(=O)c2ccccc2OCc2ccc(Cl)cc2Cl)CC(C)O1 (centres undefined)	none (no result: KCNQ1 pot, KCNQ1 inh, hERG rescue, KCNK9 inh)
CSc1nnc(C)c(/C=C/Nc2ccc(Cl)cc2)n1	KCNQ1 inh 11 | KCNQ1 block val 48.5 | CHO Tl flux inactive | KCNQ2 inh inactive | KCNQ1 KCNE1 spec 87.5%
CN(CC(=O)Nc1cccc(F)c1)C(=O)c1cn(-c2ccccc2)nc1-c1cccs1	KCNQ1 inh 8 | KCNQ1 block val 79.0 | CHO Tl flux inactive | KCNQ2 inh 83.3% | KCNQ1 KCNE1 spec 108.5%
Cc1ccc(S(=O)(=O)NCC(=O)OC(C)C(=O)NC(=O)NC2CCCCC2)cc1C (centres undefined)	none (no result: KCNQ1 pot, KCNQ1 inh, hERG rescue, KCNK9 inh)
CN(C)C(=S)NC(=S)Nc1ccc2ccccc2c1	none (no result: KCNQ1 pot, KCNQ1 inh, hERG rescue, KCNK9 inh)
CC(C)C[C@@H](CN(C)N=O)N(C[C@H](Cc1ccccc1)N(CCc1ccccc1)N=O)N=O	none
O=C(Cn1nnc2ccccc21)OCC(=O)c1ccc(Cl)cc1	KCNQ1 inh 7 (no result: KCNK3 block) | KCNQ1 block val inactive | CHO Tl flux inactive | KCNQ2 inh inactive | KCNQ1 KCNE1 spec 42.5%
CCCCn1nnc(NC(=O)c2ccc(-c3cccc(Cl)c3)o2)n1	none
CCOC(=O)C1CCN(c2ncnc3c2oc2ccc(Cl)cc23)CC1	KCNQ1 inh 7 | KCNQ1 block val 62.5 | CHO Tl flux inactive | KCNQ2 inh 94.3% | KCNQ1 KCNE1 spec inactive
CCCCSc1nnc(-c2ccc(C)cc2)c2ccccc12	KCNQ1 inh 11, KCNK9 inh -7.08 | KCNQ1 block val 153.5 | CHO Tl flux inactive | KCNQ1 ephys val inactive | KCNQ2 inh 103.0% | KCNQ1 KCNE1 spec 175.0%
O=C1CCN(Cc2ccccc2)CCN1CCOc1ccccc1	KCNQ1 inh 6 | KCNQ1 block val inactive | CHO Tl flux inactive | KCNQ2 inh inactive | KCNQ1 KCNE1 spec inactive
Cc1ccc(C)c(NS(=O)(=O)c2cc3c4c(c2)CC(=O)N4CCC3)c1	none
O=S(=O)(c1ccc(S(=O)(=O)N(Cc2ccc(F)cc2)C2CCCC2)cc1)N1CCCC1	KCNQ1 inh 6 | KCNQ1 block val 57.0 | CHO Tl flux inactive | KCNQ2 inh inactive | KCNQ1 KCNE1 spec 94.5%
O=C(N/N=C/c1cccnc1)c1cc(-c2ccc(Cl)cc2)nc2ccccc12	none
c1ccc2c(-c3nc(C4CCCCC4)no3)cc(-c3ccncc3)nc2c1	KCNQ1 inh 7 | KCNQ1 block val 84.5 | CHO Tl flux inactive | KCNQ2 inh 93.0% | KCNQ1 KCNE1 spec 79.0%
CCOc1ccccc1NC(=O)C(OC(=O)c1ccccc1)c1ccccc1 (centres undefined)	KCNQ1 inh 6, KCNK9 inh -6.9 | KCNQ1 block val 89.5 | CHO Tl flux inactive | KCNQ1 ephys val inactive | KCNQ2 inh 107.0% | KCNQ1 KCNE1 spec 126.0%
c1cncc(CNc2ncnc3sccc23)c1	KCNQ1 inh 10 | KCNQ1 block val inactive | CHO Tl flux inactive | KCNQ2 inh inactive | KCNQ1 KCNE1 spec inactive
